Rows were chosen to be rich in hits. Some 3% of all compounds tested hit in one or more screens of this group.
TAAR1 agonist = agonists of human TAAR1 | CHO RD-HGA16 TAAR1, Fluo-8 calcium fluorescence; vehicle wells 0%, saturating PEA agonist 100% | activation, % at 3 µM | 360,000 tested, 0.99% active | Q96RJ0;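 active means activation above the mean activation of all test compounds in the run plus 3 SD, cut at about 38% in these data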
Target sequence (Q96RJ0 whole entry, looked up): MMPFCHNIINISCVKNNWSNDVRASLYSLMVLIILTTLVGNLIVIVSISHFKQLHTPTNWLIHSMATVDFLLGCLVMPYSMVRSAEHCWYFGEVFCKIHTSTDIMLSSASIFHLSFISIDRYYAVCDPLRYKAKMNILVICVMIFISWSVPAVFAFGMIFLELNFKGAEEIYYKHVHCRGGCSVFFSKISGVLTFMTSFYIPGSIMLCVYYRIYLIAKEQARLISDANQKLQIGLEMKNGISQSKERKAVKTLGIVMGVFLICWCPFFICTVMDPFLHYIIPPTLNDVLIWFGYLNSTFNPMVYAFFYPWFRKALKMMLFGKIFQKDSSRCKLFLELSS
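test system = CHO RD-HGA16 cells carrying human TAAR1 plus Gα16 | schedule = 17-24 h seeding, 75 min 37 °C dye, 30 min RT | compound dosing = 3 µM single concentration | control set = DMSO and PEA EC100 | replicates = n 1 | signal = Fluo-8 fluorescence, 5 s baseline then 140 s kinetic read | measure = percent activation vs PEA EC100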
TAAR1 antagonist = antagonists of human TAAR1; inhibition, % at 3 µM; AID 624466; 360,000 tested, 1.5% active; CHO RD-HGA16 TAAR1, Fluo-8 calcium fluorescence, antagonist;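 active means inhibition above a per-plate cutoff, the mean inhibition of test compounds on that plate plus 3 SD, cut at about 49% in these data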
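Assay system: RD-HGA16 CHO cells with stable hTAAR1 and Gα16 / Reagent: EC80 β-phenethylamine stimulus / Doses: 3 µM, single point / Timing: dye loading 75 min at 37 °C, then 30 min room temperature / Measured by: Fluo-8 intracellular calcium dye fluorescence, real-time kinetic reads / Controls: vehicle wells and EC80 agonist wells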
CHRM4 agonist = agonists of human muscarinic M4 receptor (CHRM4) | P08173 | CHO-K1 hM4/Gqi5, Fluo-8 calcium fluorescence; vehicle 0%, full acetylcholine response 100% | activation, % at 3 µM | 360,000 tested, 0.14% active;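 active means activation above the run mean over all test wells plus 3 SD, cut at about 32% in these data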;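 further: peak over basal fluorescence ratio per well then scaled between controls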
M4 PAM = positive allosteric modulators of human muscarinic M4 receptor; activation, % at 3 µM; 360,000 tested, 0.4% active; P08173; AID 624126; CHO-K1 hM4/Gqi5, Fluo-8 calcium fluorescence, ACh EC20; 0% = ACh EC20, 100% = maximal ACh;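 active means activation above its plate's cutoff, the mean activation of sample wells plus 3 SD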
CHRM4 antagonist = CHRM4 antagonism in calcium assay. P08173. CHO-hM4 cells, ACh EC80, Fluo-8 calcium fluorescence. inhibition, % at 3 µM. 360,000 tested, 0.73% active. AID 624125;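 active means inhibition above its plate's cutoff, the mean inhibition of sample wells plus 3 SD, cut at about 27% in these data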
TAAR1 ag conf = confirmation of human TAAR1 agonists. shares compounds with TAAR1 agonist. CHO RD-HGA16 TAAR1, Fluo-8 calcium fluorescence; scaled: DMSO 0%, maximal phenethylamine 100%. activation, % at 3 µM. 2,400 tested, 82% active. AID 651783;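 active means activation above a cutoff set at the run's mean compound activation plus 3 SD, cut at about 39% in these data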
Ga16 nonsel ag = counter-screen for TAAR1 agonists: nonselective agonists in parental cells | shares compounds with TAAR1 agonist | CHO-Ga16 parental, Fluo-8 calcium fluorescence; normalized to maximal ATP response, DMSO zero | activation, % at 3 µM | 2,400 tested, 50% active | AID 651787;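 active means activation above the run cutoff, the mean activation over all tested wells plus 3 SD, cut at about 12% in these data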
TAAR1 desensitize = human TAAR1 agonist that also desensitizes the receptor; shares compounds with TAAR1 agonist; CHO RD-HGA16 hTAAR1, Fluo-8 calcium, beta-PEA response inhibition; inhibition, % at 3 µM; 2,400 tested, 46% active; AID 651951;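 active means inhibition above the run cutoff, the mean inhibition of all test compounds plus 3 SD, cut at about 49% in these data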;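 further: beta-PEA stimulus applied at its EC80; loss of beta-PEA calcium signal after compound pretreatment read as receptor desensitization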
Ga16 nonsel ant = nonselective Ga16 antagonist in TAAR1 agonist counter-screen. shares compounds with TAAR1 agonist. CHO-Ga16 ATP-induced calcium, Fluo-8 fluorescence. inhibition, % at 3 µM. 2,400 tested, 39% active. AID 651952;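 active means inhibition above the plate's mean compound inhibition plus 3 SD, computed per plate, cut at about 22% in these data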
Each line names hits and unclear results; the compound was inactive in the other large screens (follow-up assays come after a bar, where shown).

CCOC(=O)c1ccc(N2CN(CCc3ccccc3)CNC2=S)cc1	none (no result: TAAR1 agonist, TAAR1 antagonist) | Ga16 nonsel ag inactive | Ga16 nonsel ant inactive
CCc1nnc(NC(=O)CCC(=O)NCCc2ccccc2)s1	TAAR1 agonist 48.9 | TAAR1 ag conf inactive | Ga16 nonsel ag inactive | TAAR1 desensitize inactive | Ga16 nonsel ant inactive
Clc1ccc(CSc2nnc(-c3ccncc3)s2)cc1	none
Clc1ccc(CSc2ncnc3c2ncn3C2CCCCO2)cc1 (stereo unspecified)	TAAR1 agonist 63.6 | TAAR1 ag conf inactive | Ga16 nonsel ag inactive | TAAR1 desensitize inactive | Ga16 nonsel ant inactive
Cc1ccc2c(NCc3ccco3)nc(NC(C)C)nc2c1	none
CC(C)=N/N=C(\N)SCc1ccccc1	none (no result: TAAR1 agonist, TAAR1 antagonist) | Ga16 nonsel ag inactive | Ga16 nonsel ant inactive
CC(C)C[C@H]1CN=C(Nc2ccccc2)N1CC1CCCCCC1	TAAR1 agonist 48.9 | TAAR1 ag conf inactive | Ga16 nonsel ag 16.0 | TAAR1 desensitize inactive | Ga16 nonsel ant 22.1
CCc1c(C)nc2ncnn2c1NCCc1ccccc1	TAAR1 agonist 75.9 | TAAR1 ag conf 91.8 | Ga16 nonsel ag 12.7 | TAAR1 desensitize 61.0 | Ga16 nonsel ant 24.1
CCOc1ccccc1N1CCN(Cc2cn[nH]c2-c2ccc(F)cc2)CC1	TAAR1 agonist 95 | TAAR1 ag conf 83 | Ga16 nonsel ag 41 | TAAR1 desensitize inactive | Ga16 nonsel ant inactive
Cn1c2ccccc2c(=O)c2c(=O)n(C3CCCCC3)c(-c3ccco3)nc21	TAAR1 agonist 103 | TAAR1 ag conf 87 | Ga16 nonsel ag 62 | TAAR1 desensitize inactive | Ga16 nonsel ant 25
O=c1c2ccccc2sn1-c1ccccc1	TAAR1 agonist 54.5, TAAR1 antagonist 50.4 | TAAR1 ag conf 38.1 | Ga16 nonsel ag 27.1 | TAAR1 desensitize inactive | Ga16 nonsel ant 32.0
COc1ccc(CCNS(=O)(=O)CCNC(=O)c2ccccc2)cc1	none
C[C@@H]1CN([C@H](C)CO)C(=O)c2c(c3ccccc3n2C)-c2ccccc2CO[C@@H]1CN(C)C(=O)CCN(C)C	none (no result: CHRM4 agonist, M4 PAM, CHRM4 antagonist)
O=C(COc1ccc(Cl)cc1Cl)NC(=S)N1CCCc2ccccc21	TAAR1 agonist 51 | TAAR1 ag conf inactive | Ga16 nonsel ag inactive | TAAR1 desensitize inactive | Ga16 nonsel ant inactive
Oc1ccccc1OCC(O)c1ccccc1 (stereo unspecified)	none
CCOc1ccc(-c2c(C(=O)N/N=C(\C)c3cccs3)nnn2-c2nonc2N)cc1	TAAR1 agonist 85.3 | TAAR1 ag conf 98.4 | Ga16 nonsel ag 63.3 | TAAR1 desensitize inactive | Ga16 nonsel ant inactive
COc1ccc(-c2cc(CNc3nc(NCc4ccccc4OC)nc4ccsc34)on2)cc1	none
COC(=O)C1=C(C)N(Cc2ccccc2C(F)(F)F)C(=NCc2ccc(OC)cc2)NC1CCc1ccccc1 (stereo unspecified)	none (no result: CHRM4 agonist, M4 PAM, CHRM4 antagonist)
CCOC(=O)N1CCN(C(=O)C[C@@H]2C[C@@]3(C(=O)OCC)CCC=C3N(Cc3cccc4ccccc34)C2=O)CC1	none
CC(=O)Nc1ccc(NC(=O)c2ccc(S(=O)(=O)N(C)c3ccccc3)cc2)cc1	none
O=C(Cc1c(F)c(F)c(F)c(F)c1F)Nc1nc(-c2ccccc2)cs1	TAAR1 agonist 53.9 | TAAR1 ag conf 83.4 | Ga16 nonsel ag 32.6 | TAAR1 desensitize 68.7 | Ga16 nonsel ant 30.1
CNC(=O)OC1CC2CC1[C@H]1CCCCN1C2=O (stereo partly specified)	none
O=C(CN1CCOCC1)Nc1ccccc1-c1ccccc1	none
CC(C)(C)S(=O)(=O)N1C[C@H]2CC(=O)C(CCO)=C2[C@@H]1CCO	none (no result: CHRM4 agonist, M4 PAM, CHRM4 antagonist)
Nc1nc(Nc2ccc(Cl)cc2)nc2ccccc12	TAAR1 agonist 65, TAAR1 antagonist 72 | TAAR1 ag conf 84 | Ga16 nonsel ag inactive | TAAR1 desensitize 70 | Ga16 nonsel ant inactive
C=CCN(CC=C)Cc1cc(=O)oc2ccccc12	none
COc1cc(OC)nc(Nc2nc(C(N)Cc3ccc(F)cc3)cs2)n1 (stereo unspecified)	TAAR1 agonist 56 | TAAR1 ag conf 63 | Ga16 nonsel ag 38 | TAAR1 desensitize inactive | Ga16 nonsel ant 34
O=C(O)/C=C/C(=O)NCCc1ccc(Cl)cc1	TAAR1 agonist 75.7 | TAAR1 ag conf 97.1 | Ga16 nonsel ag inactive | TAAR1 desensitize 66.8 | Ga16 nonsel ant inactive
COc1cccc(C(=O)NCC2CCN(C(=O)C(=O)c3cc4ccccc4o3)CC2)c1	none (no result: CHRM4 agonist, M4 PAM, CHRM4 antagonist)
CC(=O)C1=C(C)N(Cc2ccc(F)cc2)C(=S)NC1c1cccc(Br)c1 (stereo unspecified)	none (no result: CHRM4 agonist, M4 PAM, CHRM4 antagonist)
O=C(N[C@H](Cc1ccccc1)C(=O)N1CCN(c2ccc(Cl)cn2)CC1)[C@H]1O[C@@H](n2ccc(=O)[nH]c2=O)[C@H](O)[C@@H]1O	none (no result: CHRM4 agonist, M4 PAM, CHRM4 antagonist)
Cc1ccc(S(=O)(=O)N2CCCCC2)cc1C(=O)N(CCc1ccccc1)Cc1ccccc1	none
Fc1ccc(COc2ccccc2CNCc2ccncc2)cc1	none
NC(=O)CC(NC(=O)Cc1ccc(Cl)cc1)c1ccc(NCCc2ccccc2F)c([N+](=O)[O-])c1 (stereo unspecified)	none (no result: TAAR1 agonist, TAAR1 antagonist) | Ga16 nonsel ag inactive | Ga16 nonsel ant inactive
O=C(COC(=O)/C=C/c1ccccc1)NCCC1=CCCCC1	none
O=C(CCCC(=O)c1ccccc1)NCCc1ccccc1	TAAR1 agonist 46.7, TAAR1 antagonist 74.9 | TAAR1 ag conf 50.0 | Ga16 nonsel ag 14.9 | TAAR1 desensitize 89.5 | Ga16 nonsel ant inactive
COc1ccc(S(=O)(=O)N2CCC(C(=O)N3CCc4ccccc4C3)CC2)cc1C	TAAR1 agonist 52 | TAAR1 ag conf 76 | Ga16 nonsel ag inactive | TAAR1 desensitize inactive | Ga16 nonsel ant inactive
Cc1nn(C)c(C)c1N1C(=O)c2cccc3c(Br)ccc(c23)C1=O	none
CCCCC(CC)CNC(=O)C1C2C=CC(C2)C1C(=O)O (stereo unspecified)	TAAR1 agonist 78, TAAR1 antagonist 49 | TAAR1 ag conf 90 | Ga16 nonsel ag inactive | TAAR1 desensitize 51 | Ga16 nonsel ant inactive

Bioassay records deposited in PubChem BioAssay by The Scripps Research Institute Molecular Screening Center.
